Measurements published in ChEMBL document CHEMBL1142153, “Pharmacokinetics and disposition of CS-023 (RO4908463), a novel parenteral carbapenem, in animals” (Antimicrob Agents Chemother, 2007).

Experiments:
[1] = tested on: Macaca fascicularis; experiment: Volume of distribution at steady state in monkey at 25 mg/kg, iv; details: cynomolgus monkey, in vivo, read-out: Vss
[2] = tested on: Macaca fascicularis; experiment: Volume of distribution at steady state in monkey at 5 mg/kg, iv; details: cynomolgus monkey, in vivo, read-out: Vss
[3] = tested on: Macaca fascicularis; experiment: Half life in monkey at 25 mg/kg, iv; details: cynomolgus monkey, in vivo
[4] = tested on: Macaca fascicularis; experiment: AUC (0-inf) in monkey at 5 mg/kg, iv; details: cynomolgus monkey, plasma
[5] = Protein binding in dog serum at 100 ug/ml; type: ADME, cell-free, Canis lupus familiaris; details: read-out: PPB (converted)
How it was run: (§1)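 Serum was spiked with CS-023 in water to a final 20 or 100 µg/ml and incubated for 5 min at 37°C. It was then ultrafiltered by centrifugation at 2,000 x g for 10 min at room temperature. Drug in serum before filtration (Ct) and in the filtrate (Cf) was measured by HPLC-UV. Bound % = (Ct − Cf)/Ct × 100; n=4.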

[6] = tested on: Macaca fascicularis; experiment: AUC (0-inf) in monkey at 25 mg/kg, iv; details: cynomolgus monkey, plasma
[7] = Protein binding in dog serum at 20 ug/ml; type: ADME, cell-free, Canis lupus familiaris; details: read-out: PPB
How it was run: as §1

[8] = Volume of distribution at steady state in rat at 25 mg/kg, iv; type: ADME, organism-based; design: dose 25 mg/kg, route intravenous; details: in vivo, read-out: Vss
How it was run: (§2)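 Rats dosed once by tail-vein bolus of CS-023 in saline; blood drawn serially from the jugular vein and plasma separated at 4°C. Plasma mixed 1:1 with 500 mM MOPS pH 6.0 containing p-acetamidophenol internal standard and assayed by HPLC with UV at 304 nm (linear 1 to 500 µg/ml). Vss = CL (dose/AUC0-∞) × mean residence time.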

[9] = Clearance in rat at 10 mg/kg, iv; type: ADME, organism-based; design: dose 10 mg/kg, route intravenous; details: in vivo
How it was run: (§3)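 Rats received CS-023 in saline by tail-vein bolus at 10, 25 or 50 mg/kg; jugular blood was drawn serially. Plasma mixed with an equal volume of 500 mM MOPS pH 6.0 containing internal standard, then HPLC with UV at 304 nm (linear 1–500 µg/ml). Log-linear terminal kel gave t1/2; AUC by trapezoidal rule + Clast/kel; CL = dose/AUC0-inf. n=3.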

[10] = AUC (0-inf) in dog at 10 mg/kg, iv; type: ADME, organism-based, Canis lupus familiaris; design: dose 10 mg/kg, route intravenous, time infinity; details: plasma
How it was run: (§4)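 Single i.v. bolus of CS-023 in saline into the foreleg saphenous vein of dogs at 5, 10 or 25 mg/kg; serial blood from the same vein. Plasma separated at 4°C, mixed 1:1 with 500 mM MOPS pH 6.0 containing internal standard, and analysed by two-column HPLC with UV at 304 nm; linear 1–500 µg/ml. kel from log-linear terminal slope, t1/2 = 0.693/kel; AUC by trapezoids plus Clast/kel; CL = dose/AUC; Vss = CL × MRT. n=3.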

[11] = tested on: Macaca fascicularis; experiment: Clearance in monkey at 25 mg/kg, iv; details: cynomolgus monkey, in vivo
[12] = AUC (0-inf) in dog at 5 mg/kg, iv; type: ADME, organism-based, Canis lupus familiaris; design: time infinity, dose 5 mg/kg, route intravenous; details: plasma
How it was run: as §4

[13] = Protein binding in rat serum at 20 ug/ml; type: ADME, cell-free; details: read-out: PPB (converted)
How it was run: as §1

[14] = Half life in rat at 50 mg/kg, iv; type: ADME, organism-based; design: dose 50 mg/kg, route intravenous; details: in vivo
How it was run: as §3

[15] = AUC (0-inf) in dog at 25 mg/kg, iv; type: ADME, organism-based, Canis lupus familiaris; design: time infinity, dose 25 mg/kg, route intravenous; details: plasma
How it was run: as §4

[16] = tested on: Macaca fascicularis; experiment: Clearance in monkey at 5 mg/kg, iv; details: cynomolgus monkey, in vivo
[17] = Clearance in dog at 25 mg/kg, iv; type: ADME, organism-based, Canis lupus familiaris; design: dose 25 mg/kg, route intravenous; details: in vivo
How it was run: as §4

[18] = AUC (0-inf) in rat at 10 mg/kg, iv; type: ADME, organism-based; design: dose 10 mg/kg, route intravenous, time infinity; details: plasma
How it was run: as §3

[19] = Clearance in rat at 25 mg/kg, iv; type: ADME, organism-based; design: dose 25 mg/kg, route intravenous; details: in vivo
How it was run: as §3

[20] = Volume of distribution at steady state in dog at 10 mg/kg, iv; type: ADME, organism-based, Canis lupus familiaris; design: dose 10 mg/kg, route intravenous; details: in vivo, read-out: Vss
How it was run: as §4

[21] = Protein binding in rat serum at 100 ug/ml; type: ADME, cell-free; details: read-out: PPB (converted)
How it was run: as §1

[22] = Volume of distribution at steady state in dog at 25 mg/kg, iv; type: ADME, organism-based, Canis lupus familiaris; design: dose 25 mg/kg, route intravenous; details: in vivo, read-out: Vss
How it was run: as §4

[23] = tested on: Macaca fascicularis; experiment: Volume of distribution at steady state in monkey at 10 mg/kg, iv; details: cynomolgus monkey, in vivo, read-out: Vss
[24] = Clearance in dog at 10 mg/kg, iv; type: ADME, organism-based, Canis lupus familiaris; design: dose 10 mg/kg, route intravenous; details: in vivo
How it was run: as §4

[25] = Half life in dog at 25 mg/kg, iv; type: ADME, organism-based, Canis lupus familiaris; design: dose 25 mg/kg, route intravenous; details: in vivo
How it was run: as §4

[26] = Half life in dog at 5 mg/kg, iv; type: ADME, organism-based, Canis lupus familiaris; design: dose 5 mg/kg, route intravenous; details: in vivo
How it was run: as §4

[27] = tested on: Macaca fascicularis; experiment: Half life in monkey at 5 mg/kg, iv; details: cynomolgus monkey, in vivo
[28] = tested on: Macaca fascicularis; experiment: AUC (0-inf) in monkey at 10 mg/kg, iv; details: cynomolgus monkey, plasma
[29] = Clearance in rat at 50 mg/kg, iv; type: ADME, organism-based; design: dose 50 mg/kg, route intravenous; details: in vivo
How it was run: as §3

[30] = Volume of distribution at steady state in rat at 50 mg/kg, iv; type: ADME, organism-based; design: dose 50 mg/kg, route intravenous; details: in vivo, read-out: Vss
How it was run: as §2

[31] = Half life in rat at 25 mg/kg, iv; type: ADME, organism-based; design: dose 25 mg/kg, route intravenous; details: in vivo
How it was run: as §3

[32] = tested on: Macaca fascicularis; experiment: Half life in monkey at 10 mg/kg, iv; details: cynomolgus monkey, in vivo
[33] = organism: Macaca fascicularis; experiment: Protein binding in monkey serum at 20 ug/ml; details: cynomolgus monkey, read-out: PPB (converted)
[34] = tested on: Macaca fascicularis; experiment: Clearance in monkey at 10 mg/kg, iv; details: cynomolgus monkey, in vivo
[35] = tested on: Rattus norvegicus; experiment: Fecal excretion in rat assessed as radioactivity at 10 mg/kg, iv after 24 h; type: ADME, organism-based; design: dose 10 mg/kg, route intravenous; details: in vivo
How it was run: (§5)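 Rats were dosed i.v. via the tail vein with [14C]CS-023 at 10 mg/kg (4.58 MBq/kg) in saline, then kept in individual metabolic cages for separate urine and feces collection over 7 days. Samples up to 24 h were collected at around 4°C into 0.5 M MOPS pH 6.0, and feces were homogenized. Radioactivity was measured by liquid scintillation counting. Parent drug and metabolite were apportioned by silica TLC (3% NaCl:acetonitrile 2:1) with imaging-plate analysis. n=4.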

[36] = Half life in dog at 10 mg/kg, iv; type: ADME, organism-based, Canis lupus familiaris; design: dose 10 mg/kg, route intravenous; details: in vivo
How it was run: as §4

[37] = Clearance in dog at 5 mg/kg, iv; type: ADME, organism-based, Canis lupus familiaris; design: dose 5 mg/kg, route intravenous; details: in vivo
How it was run: as §4

[38] = organism: Macaca fascicularis; experiment: Protein binding in monkey serum at 100 ug/ml; details: cynomolgus monkey, read-out: PPB (converted)
[39] = AUC (0-inf) in rat at 50 mg/kg, iv; type: ADME, organism-based; design: time infinity, dose 50 mg/kg, route intravenous; details: plasma
How it was run: as §3

[40] = AUC (0-inf) in rat at 25 mg/kg, iv; type: ADME, organism-based; design: time infinity, dose 25 mg/kg, route intravenous; details: plasma
How it was run: as §3

[41] = tested on: Rattus norvegicus; experiment: Urinary excretion in rat assessed as radioactivity at 10 mg/kg, iv after 24 h; type: ADME, organism-based, Urine; design: dose 10 mg/kg, route intravenous; details: in vivo
How it was run: as §5

[42] = Half life in rat at 10 mg/kg, iv; type: ADME, organism-based; design: dose 10 mg/kg, route intravenous; details: in vivo
How it was run: as §3

[43] = Volume of distribution at steady state in dog at 5 mg/kg, iv; type: ADME, organism-based, Canis lupus familiaris; design: dose 5 mg/kg, route intravenous; details: in vivo, read-out: Vss
How it was run: as §4

[44] = Volume of distribution at steady state in rat at 10 mg/kg, iv; type: ADME, organism-based; design: dose 10 mg/kg, route intravenous; details: in vivo, read-out: Vss
How it was run: as §2

C[C@@H](O)[C@H]1C(=O)N2C(C(=O)O)=C(S[C@H]3C[C@@H](C(=O)N4CC[C@H](NC(=O)CNC(=N)N)C4)N(C)C3)[C@H](C)[C@H]12 [TOMOPENEM]
Vd [1]: 0.184 L/kg | Vd [2]: 0.176 L/kg | half-life [3]: 86.4 min | AUC(0-inf) [4]: 48600 ng·h/mL | fraction unbound at 100 ug/ml [5]: 0.946 | AUC(0-inf) [6]: 244000 ng·h/mL | fraction unbound at 20 ug/ml [7]: 0.91 | Vd [8]: 0.218 L/kg | clearance [9]: 16.9 mL/min/kg | AUC(0-inf) [10]: 39900 ng·h/mL | clearance [11]: 1.73 mL/min/kg | AUC(0-inf) [12]: 18800 ng·h/mL | fraction unbound at 20 ug/ml [13]: 0.95 | half-life [14]: 12 min | AUC(0-inf) [15]: 129000 ng·h/mL | clearance [16]: 1.76 mL/min/kg | clearance [17]: 3.26 mL/min/kg | AUC(0-inf) [18]: 10200 ng·h/mL | clearance [19]: 15.1 mL/min/kg | Vd [20]: 0.259 L/kg | fraction unbound at 100 ug/ml [21]: 0.941 | Vd [22]: 0.228 L/kg | Vd [23]: 0.172 L/kg | clearance [24]: 4.19 mL/min/kg | half-life [25]: 52.8 min | half-life [26]: 45 min | half-life [27]: 79.2 min | AUC(0-inf) [28]: 104000 ng·h/mL | clearance [29]: 15.2 mL/min/kg | Vd [30]: 0.22 L/kg | half-life [31]: 11.4 min | half-life [32]: 83.4 min | fraction unbound at 20 ug/ml [33]: 0.844 | clearance [34]: 1.62 mL/min/kg | Activity [35]: 3.1% | half-life [36]: 45 min | clearance [37]: 4.44 mL/min/kg | fraction unbound at 100 ug/ml [38]: 0.849 | AUC(0-inf) [39]: 55000 ng·h/mL | AUC(0-inf) [40]: 28400 ng·h/mL | Activity [41]: 29.6% | half-life [42]: 9.6 min | Vd [43]: 0.269 L/kg | Vd [44]: 0.199 L/kg

C[C@@H]1[C@H]([C@H](C(=O)O)[C@@H](C)O)N=C(C(=O)O)[C@H]1S[C@H]1C[C@@H](C(=O)N2CC[C@H](NC(=O)CNC(=N)N)C2)N(C)C1
Activity [35]: 1.3% | Activity [41]: 31.4%
